Laboratory results: ChEMBL document CHEMBL1949657, “Chemical modification of the multitarget neuroprotective compound fisetin” (J Med Chem, 2012)
pEC50: −log10 of the molar value. The source made the active and inactive calls.

Columns and labels:
HT-22 [1] = experiment: Neuroprotective activity in mouse HT22 cells assessed as reduction in IAA-induced ischemia after 24 hrs by MTT assay; type: functional, cell-based; conditions: for pEC50: Mus musculus, HT-22, 24 h, read-out: EC50
How it was run: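 HT22 cells seeded at 5×10^3/well. Next day switched to DMEM + 7.5% DFCS with 20 μM IAA ± derivative doses for 2 h, then IAA-free medium with derivative for 20 h. MTT 2.5 μg/ml for 4 h at 37 °C, solubilised in DMF/SDS pH 4.7, A570 read. Controls for compound toxicity and assay interference. EC50 from dose series; tested twice, third time if EC50 < 1 μM.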

HT-22 [2] = experiment: Neuroprotective activity against glutamate-induced GSH loss in mouse HT22 cells assessed as intracellular GSH level at 1 to 10 uM after 24 hrs; type: functional, cell-based
How it was run: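 HT22 cells given derivatives (1–10 μM) with 5 mM glutamate. After 24 h, cell extracts analysed for total intracellular GSH by chemical assay. Fisetin 10 μM as positive control. Tested twice; positives tested a third time.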

PC-12 = experiment: Neurotrophic activity in rat PC12 cells assessed as neurite outgrowth at 1 to 10 uM after 24 hrs; type: functional, cell-based
How it was run: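 PC12 cells in N2 medium given derivatives (1–10 μM) for 24 h, fisetin 10 μM as positive control. 100 cells counted in each of three fields. A cell scored positive with ≥1 neurite longer than one cell-body diameter. Tested twice; positives tested a third time.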

N9 = experiment: Antiinflammatory activity in mouse N9 cells assessed as reduction of LPS-induced microglial activation at 1 to 10 uM measured as nitrite level after 24 hrs by Griess reagent-based assay; type: functional; parameters: scale not given: the % may be the effect or the level left
How it was run: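 N9 microglia in DME with 7.5% DFCS, given 10 μg/ml LPS alone or with derivatives (1–10 μM) for 24 h. Medium spun to remove floating cells, then nitrite measured with Griess reagent, 10 min at room temperature, absorbance 550 nm. Fisetin 10 μM as positive control. Tested twice; positives tested a third time.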

[3] = Antioxidant activity against ABTS radical assessed as trolox equivalent after 4 mins by TEAC assay; type: functional
How it was run: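 ABTS radical cation formed overnight with potassium persulfate and diluted to OD ~0.7 at 734 nm, then mixed with derivative in ethanol. Loss of A734 followed over 4 min. TEAC = slope of % absorbance inhibition vs concentration divided by the slope for Trolox.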

HT-22 [4] = experiment: Ratio of fisetin EC50 to compound EC50 for neuroprotectivie activity in mouse HT22 cells; type: functional
HT-22 [5] = experiment: Induction of Nrf2 expression in mouse HT22 cells from 1 to 4 hrs by immunoblotting; type: functional, cell-based
How it was run: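 Nuclear extracts taken from untreated and derivative-treated cells at 1, 2 and 4 h. Equal protein run on 10% SDS-PAGE, blotted to nitrocellulose (Ponceau-S loading check). Probed with anti-Nrf2 (1/1000) and anti-β-actin, HRP secondary, chemiluminescence. Tested twice; positives tested a third time.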

Oryctolagus cuniculus = experiment: Neuroprotective activity in New Zealand white rabbit small clot embolism model assessed as reduction in stroke-induced behavioural deficits at 50 mg/kg, iv administered 5 mins post-embolization measured after 24 hrs; type: functional, organism-based; parameters: dose 50 mg/kg, route intravenous

| pEC50 (Oryctolagus cuniculus) | Compound | pEC50 (HT-22 [1]) | Activity (HT-22 [2]) | Activity (PC-12) | Activity (N9) | Activity [3] | Ratio EC50 (HT-22 [4]) | EC50 (HT-22 [1]; ht-22) | Activity (HT-22 [5]) |
| --- | --- | --- | --- | --- | --- | --- | --- | --- | --- |
|  | COc1ccc(-c2oc3cc(C)c(C)cc3c(=O)c2O)cc1O | 7.70 | inactive | inactive | 72% | 1.74 equiv | 10 |  |  |
|  | COc1ccc(/C=C/C(=O)c2cc(C)c(C)cc2O)cc1OCc1ccccc1 |  | Active | Active | 70% | 0.12 equiv |  | Not Active | Active |
|  | Cc1cc2oc(-c3ccc(N(C)C)cc3)c(O)c(=O)c2cc1C | 7.70 | Active | inactive | 11% | 3 equiv |  |  | inactive |
|  | COc1cc(-c2cc(=O)c3cc(C)c(C)cc3o2)ccc1O | 7.52 | inactive | inactive | 41% | 0.12 equiv | 10 |  |  |
|  | O=c1c(O)c(-c2ccc(O)c(O)c2)oc2ccccc12 | 6.30 | Active | Active | 80% | 2 equiv | 6 |  | Active |
|  | COc1cc(-c2ccc(O)c(O)c2)nc2ccccc12 | 7.40 | Active | inactive | 85% | 0.36 equiv | 75 |  | inactive |
|  | COc1cc(-c2oc3cc(C)c(C)cc3c(=O)c2O)ccc1O | 7.40 | inactive | inactive | 77% | 1.89 equiv | 10 |  |  |
|  | Cc1cc2oc(-c3ccc(N4CCCC4)c(O)c3)c(O)c(=O)c2cc1C | 7.82 | Active | Active | 21% | 2.79 equiv |  |  | inactive |
|  | O=c1c(O)c(-c2ccc(N3CCCC3)c(O)c2)oc2c1ccc1ccccc12 | 8.30 | Active | Active | 50% | 2.1 equiv | 600 |  | inactive |
|  | Cc1cc2oc(-c3ccc(N4CCCC4)cc3)c(O)c(=O)c2cc1C | 7.05 | Active | Active | 0% | 2.4 equiv |  |  | inactive |
|  | Oc1ccc(-c2cc(OC3CCCC3)c3ccccc3n2)cc1O [CMS-121] | 8.15 | Active | Active | 82% | 0.4 equiv |  |  | inactive |
|  | CN(C)c1ccc(-c2oc3c(ccc4ccccc43)c(=O)c2O)cc1 | 7.40 | Active | inactive | 0% | 0.93 equiv |  |  | inactive |
|  | O=C(/C=C/c1ccc(O)c(O)c1)c1ccc2ccccc2c1O | 7.10 | Active | Active | 75% | 2.8 equiv |  |  | Active |
| 5.70 | O=c1c(O)c(-c2ccc(O)c(O)c2)oc2cc(O)ccc12 [FISETIN] | 5.52 | Active | Active | 80% | 3 equiv |  |  | Active |
